Broadly, the IC50 is the concentration needed to halve the response being measured.

The target of the first test is T1, C-C chemokine receptor type 1 (Homo sapiens, UniProt P32246).
T1 sequence (P32246 whole entry): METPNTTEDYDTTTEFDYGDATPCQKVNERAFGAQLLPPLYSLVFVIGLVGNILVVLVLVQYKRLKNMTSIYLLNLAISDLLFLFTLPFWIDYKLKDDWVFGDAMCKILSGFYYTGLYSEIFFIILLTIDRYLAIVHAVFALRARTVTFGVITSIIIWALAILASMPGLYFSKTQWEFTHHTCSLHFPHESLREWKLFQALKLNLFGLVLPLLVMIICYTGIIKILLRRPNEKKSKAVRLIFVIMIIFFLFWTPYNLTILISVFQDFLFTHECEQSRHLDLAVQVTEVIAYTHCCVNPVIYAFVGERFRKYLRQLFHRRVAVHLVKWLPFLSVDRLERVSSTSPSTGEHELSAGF
The test is described as follows: Inhibitory activity against human Chemokine receptor type 1 expressed in chinese hamster ovary cells. The class given is cell-based, CHO.
For `COc1cccc(NC(=O)Nc2ccccc2CCN2CCC(Cc3ccccc3)CC2)c1`, the IC50 is more than 10 µM.

For `N#CC(CCCN1CCC(Cc2ccccc2)CC1)(c1ccccc1)c1ccccc1`, the concentration for half-maximal inhibition (IC50) was more than 50 µM. The same measure, in the same setting: the result for `O=C(Nc1ccc2[nH]ncc2c1)Nc1ccccc1CN1CCC(Cc2ccccc2)CC1` reads more than 10 µM. As for `COc1cccc(NC(=O)Nc2ccccc2CN2CCC(Cc3ccccc3)CC2)c1`, the IC50 is more than 10 µM.

Compound `c1ccc(CCCCN2CCC(Cc3ccccc3)CC2)cc1` displayed an IC50 of more than 50 µM. The same measure, in the same setting: the result for `O=C(NCCN1CCCCC1)Nc1ccccc1CN1CCC(Cc2ccccc2)CC1` reads more than 50 µM.

As for `O=C(NCC(CCCN1CCC(O)(c2ccc(Cl)cc2)CC1)(c1ccccc1)c1ccccc1)Nc1ccccc1`, the IC50 was less than 0.78 µM. For `c1ccc(CC2CCN(Cc3ccccc3)CC2)cc1`, the IC50 was more than 50 µM.

In the case of `COc1ccc(NC(=O)NCC(CCCN2CCC(O)(c3ccc(Cl)cc3)CC2)(c2ccccc2)c2ccccc2)cc1`, the IC50 came out at 0.78 µM. Compound `N#CC(CCCN1CCN(Cc2ccccc2)CC1)(c1ccccc1)c1ccccc1` displayed an IC50 of more than 50 µM. Same read-out and setting: the result for `CC(C)NC(=O)NCC(CCCN1CCC(O)(c2ccc(Cl)cc2)CC1)(c1ccccc1)c1ccccc1` reads less than 0.78 µM; that for `O=C(NCC(CCCN1CCC(O)(c2ccc(Cl)cc2)CC1)(c1ccccc1)c1ccccc1)NC1CCN(Cc2ccccc2)CC1`, 0.31 µM; that for `CNC(=O)NCC(CCCN1CCC(O)(c2ccc(Cl)cc2)CC1)(c1ccccc1)c1ccccc1`, less than 0.78 µM.

In a further test the target is T2, C-C chemokine receptor type 3 (Homo sapiens, UniProt P51677).
T2 sequence (P51677 whole entry): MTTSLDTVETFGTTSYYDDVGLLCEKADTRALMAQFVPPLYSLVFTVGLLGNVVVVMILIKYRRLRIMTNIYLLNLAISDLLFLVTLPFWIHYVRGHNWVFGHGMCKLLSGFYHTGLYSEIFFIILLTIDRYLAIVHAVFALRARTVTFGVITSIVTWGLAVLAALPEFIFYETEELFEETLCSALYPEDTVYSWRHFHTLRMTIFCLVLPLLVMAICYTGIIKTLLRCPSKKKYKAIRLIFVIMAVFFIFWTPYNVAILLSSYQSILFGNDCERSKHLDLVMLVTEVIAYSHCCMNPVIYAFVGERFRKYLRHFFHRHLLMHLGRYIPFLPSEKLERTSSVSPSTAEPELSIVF
Nature of the test: Inhibitory activity against recombinant human Chemokine receptor type 3 (CCR3) expressed in chinese hamster ovary cells. The class given is cell-based, CHO. In outline: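 CHO cells transfected with human CCR3, 5×10^5 per well, incubated 30 min at room temperature with 150 pM (final) 125I-labeled human eotaxin and compound. Binding buffer: RPMI 1640 with 0.5% BSA, 20 mM HEPES, 5 mM MgCl2. Filtration on protamine-treated filter plates, washed with binding buffer plus 0.5 M NaCl, filter counted. Nonspecific binding defined with 100 nM eotaxin. Percent inhibition taken against compound-free total binding. IC50 values are the mean of usually three determinations.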
With `COc1cccc(NC(=O)Nc2ccccc2CCN2CCC(Cc3ccccc3)CC2)c1`, the IC50 was 180 nM. Still for that read-out and setting: the result for `C[N+]1(Cc2cc3c(cc2NC(=O)Nc2cccc(C#N)c2)OCO3)CCC(Cc2ccc(F)cc2)CC1` (centres undefined) reads 2 nM. Consider `COc1ccc(NC(=O)NCc2ccccc2CN2CCC(Cc3ccccc3)CC2)cc1`, for which the IC50 is 1300 nM. Same read-out and setting: the result for `CC1C2=C(CC=CC2)C(=O)N1CC1CCN(CCc2ccccc2)CC1` (centres undefined) reads 12000 nM; that for `N#CC(CCCN1CCC(Cc2ccccc2)CC1)(c1ccccc1)c1ccccc1`, 4600 nM. The same measure, in the same setting: the result for `O=C(NCCCO)NC(Cc1ccccc1)c1ccccc1` (centres undefined) reads 50000 nM; that for `CC(=O)c1cccc(NC(=O)Nc2ccccc2CN2CCC(Cc3ccc(F)cc3)CC2)c1`, 125 nM; that for `O=C(Nc1ccc2[nH]ncc2c1)Nc1ccccc1CN1CCC(Cc2ccccc2)CC1`, 450 nM. Still for that read-out and setting: with `COc1cccc(NC(=O)Nc2ccccc2CN2CCC(Cc3ccccc3)CC2)c1` the figure was 600 nM; with `O=C(Nc1cccc(CN2CCC(Cc3ccccc3)CC2)c1)Nc1ccc2[nH]ncc2c1`, 620 nM; with `COC(=O)c1ccc(CN2CCC(Cc3ccccc3)CC2)c(NC(=O)Nc2cccc(OC)c2)c1`, 777 nM. For the compound `c1ccc(CCCCN2CCC(Cc3ccccc3)CC2)cc1`, the IC50 was 3800 nM. On the same count and under the same terms, the result for `CC(=O)c1cccc(NC(=O)Nc2cc3c(cc2C[N+]2(C)CCC(Cc4ccc(F)cc4)CC2)OCO3)c1` (centres undefined) reads 1 nM; that for `CC(=O)c1cccc(NC(=O)Nc2cc3c(cc2CN2CCC(Cc4ccccc4)CC2)OCO3)c1`, 228 nM. For `O=C(NCCN1CCCCC1)Nc1ccccc1CN1CCC(Cc2ccccc2)CC1`, the IC50 is 7600 nM. Still for that read-out and setting: the result for `COc1cccc(NC(=O)Nc2ccc(CO)cc2CN2CCC(Cc3ccc(F)cc3)CC2)c1` reads 47 nM; that for `COc1cccc(NC(=O)Nc2cc3c(cc2CN2CCC(Cc4ccc(F)cc4)CC2)OCO3)c1`, 141 nM. The same measure, in the same setting: the result for `O=C1CC2(CCc3ccccc32)C(=O)N1CC1CCN(CCc2ccccc2)CC1` (centres undefined) reads 2000 nM. As for `COC(=O)c1cccc(NC(=O)Nc2cccc(OC)c2)c1CN1CCC(Cc2ccc(F)cc2)CC1`, the IC50 came to 11 nM. Consider `O=C(NCC(CCCN1CCC(O)(c2ccc(Cl)cc2)CC1)(c1ccccc1)c1ccccc1)Nc1ccccc1`, for which the IC50 amounted to 9800 nM. On the same count and under the same terms, the result for `c1ccc(CC2CCN(Cc3ccccc3)CC2)cc1` reads 8300 nM; that for `COc1ccc(NC(=O)NCC(CCCN2CCC(O)(c3ccc(Cl)cc3)CC2)(c2ccccc2)c2ccccc2)cc1`, 7600 nM. Same read-out and setting: the result for `O=C(NCCc1ccc(F)cc1)Nc1ccccc1CN1CCC(Cc2ccccc2)CC1` reads 3800 nM; that for `CC(=O)c1cccc(NC(=O)Nc2cc3c(cc2CN2CCC(Cc4ccc(F)cc4)CC2)OCO3)c1`, 40 nM.

As for `O=C(Nc1ccc2[nH]ncc2c1)Nc1cc2c(cc1CN1CCC(Cc3ccccc3)CC1)OCO2`, the IC50 was 260 nM. The same measure, in the same setting: the result for `N#Cc1cccc(NC(=O)Nc2cc(CO)ccc2CN2CCC(Cc3ccccc3)CC2)c1` reads 114 nM; that for `N#CC(CCCN1CCN(Cc2ccccc2)CC1)(c1ccccc1)c1ccccc1`, 14100 nM; that for `N#Cc1cccc(NC(=O)Nc2ccccc2CCN2CCC(Cc3ccc(F)cc3)CC2)c1`, 14 nM. Still for that read-out and setting: with `CC(C)NC(=O)NCC(CCCN1CCC(O)(c2ccc(Cl)cc2)CC1)(c1ccccc1)c1ccccc1` the figure was 6100 nM. Same read-out and setting: with `O=C(Nc1ccccc1)Nc1cccc(CO)c1CN1CCC(Cc2ccc(F)cc2)CC1` the figure was 53 nM; with `Fc1ccc(CCCN2CCC3C(C2)c2cccc4c2N3CC4)cc1` (centres undefined), 1000 nM. For `COC(=O)c1ccc(NC(=O)Nc2cccc(C#N)c2)c(CN2CCC(Cc3ccc(F)cc3)CC2)c1`, the concentration for half-maximal inhibition (IC50) turned out to be 67 nM. Turning to `O=C(Nc1ccc(F)cc1)Nc1ccccc1CCN1CCC(Cc2ccc(F)cc2)CC1`, the IC50 is 35 nM. On the same count and under the same terms, with `O=C(NCC(CCCN1CCC(O)(c2ccc(Cl)cc2)CC1)(c1ccccc1)c1ccccc1)NC1CCN(Cc2ccccc2)CC1` the figure was 1620 nM.

Take `O=C(NCCc1ccc(F)cc1)Nc1ccccc1CN1CCN(Cc2ccccc2)CC1`: the IC50 worked out at 9200 nM. Still for that read-out and setting: with `C[N+]1(Cc2cc(O)ccc2NC(=O)Nc2cccc(C#N)c2)CCC(Cc2ccccc2)CC1` (centres undefined) the figure was 21 nM; with `O=C(Nc1ccccc1)Nc1ccccc1C(O)CN1CCC(Cc2ccccc2)CC1` (centres undefined), 249 nM; with `COc1cccc(NC(=O)NCc2ccccc2CN2CCC(Cc3ccccc3)CC2)c1`, 2400 nM. On the same count and under the same terms, the result for `O=C(Nc1ccccc1)Nc1ccccc1CN1CCC(Cc2ccc(F)cc2)CC1` reads 361 nM; that for `N#Cc1cccc(NC(=O)Nc2ccc(CO)cc2CN2CCC(Cc3ccc(F)cc3)CC2)c1`, 55 nM; that for `O=C(Nc1ccccc1)Nc1ccccc1C(O)CN1CCC(Cc2ccc(F)cc2)CC1` (centres undefined), 24 nM. Still for that read-out and setting: the result for `CNC(=O)NCC(CCCN1CCC(O)(c2ccc(Cl)cc2)CC1)(c1ccccc1)c1ccccc1` reads 8300 nM.

With `COc1cccc(NC(=O)Nc2cc(CO)ccc2CN2CCC(Cc3ccccc3)CC2)c1`, the IC50 was 360 nM. `N#Cc1cccc(NC(=O)Nc2cc3c(cc2CN2CCC(Cc4ccc(F)cc4)CC2)OCO3)c1`: the IC50 amounted to 85 nM. Still for that read-out and setting: with `O=C(NCC(c1ccccc1)c1ccccc1)Nc1ccccc1CN1CCC(Cc2ccccc2)CC1` the figure was 2650 nM; with `OC1(c2ccc(Cl)cc2)CCN(CCCCc2ccccc2)CC1`, 14500 nM; with `O=C(Nc1cccc(CN2CCC(Cc3ccccc3)CC2)c1)NC1CCN(Cc2ccccc2)CC1`, 3700 nM. With `N#Cc1cccc(NC(=O)Nc2ccccc2C(O)CN2CCC(Cc3ccc(F)cc3)CC2)c1` (centres undefined), the IC50 amounted to 11 nM. Turning to `O=C(Nc1cc(F)ccc1F)Nc1ccccc1CN1CCC(c2ccccc2)CC1`, the 50% inhibitory concentration (IC50) was 11000 nM. Same read-out and setting: with `N#Cc1cccc(NC(=O)NCc2ccccc2CN2CCC(Cc3ccccc3)CC2)c1` the figure was 2800 nM; with `O=C(Cc1ccc(F)cc1)Nc1ccccc1CCN1CCC(Cc2ccc(F)cc2)CC1`, 153 nM; with `c1ccc(CCCCN2CCN(Cc3ccccc3)CC2)cc1`, 8400 nM.

Regarding `N#Cc1cccc(NC(=O)Nc2c(CN3CCC(Cc4ccc(F)cc4)CC3)ccc3ccccc23)c1`, the 50% inhibitory concentration (IC50) worked out at 529 nM.

`C[N+]1(Cc2cc3c(cc2NC(=O)Nc2cccc(C#N)c2)OCO3)CCC(Cc2ccccc2)CC1` (centres undefined): the IC50 was 11 nM.

In the case of `O=C(NCC(c1ccccc1)c1ccccc1)Nc1ccccc1CN1CCC(C(=O)c2ccccc2)CC1`, the IC50 worked out at 3900 nM. On the same count and under the same terms, the result for `O=C(Nc1cc(F)ccc1F)Nc1ccccc1CN1CCC(C(=O)c2ccccc2)CC1` reads 4650 nM. The same measure, in the same setting: with `COC(=O)c1ccc(NC(=O)Nc2cccc(C(C)=O)c2)c(CN2CCC(Cc3ccc(F)cc3)CC2)c1` the figure was 42 nM; with `N#Cc1cccc(NC(=O)Nc2cccc(CN3CCC(Cc4ccccc4)CC3)c2)c1`, 450 nM. As to `N#Cc1cccc(NC(=O)Nc2cccc(C(N)=O)c2CN2CCC(Cc3ccc(F)cc3)CC2)c1`, the 50% inhibitory concentration (IC50) came to 3 nM.

For `N#Cc1cccc(NC(=O)Nc2ccccc2CN2CCC(Cc3ccc(F)cc3)CC2)c1`, the IC50 turned out to be 310 nM. Still for that read-out and setting: the result for `COc1cccc(NC(=O)Nc2ccccc2CCN2CCC(Cc3ccc(F)cc3)CC2)c1` reads 11 nM. For the compound `COC(=O)c1cccc(NC(=O)Nc2cccc(C#N)c2)c1CN1CCC(Cc2ccc(F)cc2)CC1`, the IC50 is 7 nM.

Regarding `COC(=O)c1cccc(NC(=O)Nc2ccccc2)c1CN1CCC(Cc2ccc(F)cc2)CC1`, the concentration for half-maximal inhibition (IC50) worked out at 9 nM. Same read-out and setting: the result for `N#Cc1cccc(NC(=O)Nc2ccc(O)cc2CN2CCC(Cc3ccccc3)CC2)c1` reads 277 nM; that for `O=C(Nc1ccccc1)Nc1cccc(C(=O)O)c1CN1CCC(Cc2ccc(F)cc2)CC1`, 17 nM. On the same count and under the same terms, with `O=C(NCc1ccc2c(c1)OCO2)Nc1ccccc1CN1CCC(Cc2ccccc2)CC1` the figure was 1750 nM; with `N#Cc1cccc(NC(=O)Nc2ccc(C(N)=O)cc2CN2CCC(Cc3ccc(F)cc3)CC2)c1`, 8 nM; with `N#Cc1cccc(NC(=O)Nc2cc3c(cc2CN2CCC(Cc4ccccc4)CC2)OCO3)c1`, 237 nM. On the same count and under the same terms, with `COc1cccc(NC(=O)Nc2ccccc2C(O)CN2CCC(Cc3ccc(F)cc3)CC2)c1` (centres undefined) the figure was 21 nM; with `O=C(NCc1ccc2c(c1)OCO2)Nc1ccccc1CN1CCC(C(=O)c2ccccc2)CC1`, 7350 nM; with `COC(=O)c1ccc(NC(=O)Nc2cccc(OC)c2)c(CN2CCC(Cc3ccc(F)cc3)CC2)c1`, 64 nM.

(Values after ChEMBL document CHEMBL1135587, “Discovery and structure-activity relationship of N-(ureidoalkyl)-benzyl-piperidines as potent small molecule CC chemokine receptor-3 (CCR3) antagonists” (J Med Chem, 2002).)
